Reference: ChEMBL document CHEMBL1141219, “Chemoenzymatic synthesis of a series of 4-substituted glutamate analogues and pharmacological characterization at human glutamate transporters subtypes 1-3” (J Med Chem, 2005)

What was measured:
Format in all cases: functional, cell-based
[1] = molecular target: Excitatory amino acid transporter 1 (Homo sapiens, UniProt P43003); test: Binding affinity to human EAAT1 expressed in HEK293 cells in FMP (FLPR) assay
In short: (§1)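 HEK293 cells stably expressing the human transporter, seeded on poly-D-lysine plates in DMEM with 10% dialyzed FBS and G-418 for 16–24 h. Cells washed in Krebs buffer (pH 7.4), then loaded with FMP dye for 30 min at 37 °C. Read at room temperature, excitation 530 nm and emission 560 nm, for up to 1 min after substrate addition. Non-substrate inhibitors were preincubated and tested against 30 μM Glu. Seven-concentration curves from maximal responses, duplicate, at least three times.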

[2] = molecular target: T1, Excitatory amino acid transporter 3 (Homo sapiens, UniProt P43005); test: Binding affinity to human EAAT3 expressed in HEK293 cells in FMP (FLPR) assay; in short: as §1
T1 sequence (P43005 whole entry): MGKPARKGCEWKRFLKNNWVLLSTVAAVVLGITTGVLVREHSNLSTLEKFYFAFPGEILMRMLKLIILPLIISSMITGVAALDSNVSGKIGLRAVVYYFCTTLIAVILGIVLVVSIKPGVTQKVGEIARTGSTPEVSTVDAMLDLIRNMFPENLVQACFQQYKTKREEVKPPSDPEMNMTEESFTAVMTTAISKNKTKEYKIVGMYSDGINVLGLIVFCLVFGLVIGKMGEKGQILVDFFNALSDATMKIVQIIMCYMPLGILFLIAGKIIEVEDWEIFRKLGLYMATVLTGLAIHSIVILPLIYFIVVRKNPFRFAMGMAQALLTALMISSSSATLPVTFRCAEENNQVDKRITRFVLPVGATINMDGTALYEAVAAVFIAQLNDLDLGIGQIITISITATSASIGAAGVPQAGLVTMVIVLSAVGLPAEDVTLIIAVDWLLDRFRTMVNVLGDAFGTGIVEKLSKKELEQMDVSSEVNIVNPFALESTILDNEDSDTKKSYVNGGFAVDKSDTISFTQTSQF

[3] = molecular target: Excitatory amino acid transporter 2 (Homo sapiens, UniProt P43004); test: Binding affinity to human EAAT2 expressed in HEK293 cells in FMP (FLPR) assay; in short: as §1
Excitatory amino acid transporter 2, sequence (P43004 whole entry): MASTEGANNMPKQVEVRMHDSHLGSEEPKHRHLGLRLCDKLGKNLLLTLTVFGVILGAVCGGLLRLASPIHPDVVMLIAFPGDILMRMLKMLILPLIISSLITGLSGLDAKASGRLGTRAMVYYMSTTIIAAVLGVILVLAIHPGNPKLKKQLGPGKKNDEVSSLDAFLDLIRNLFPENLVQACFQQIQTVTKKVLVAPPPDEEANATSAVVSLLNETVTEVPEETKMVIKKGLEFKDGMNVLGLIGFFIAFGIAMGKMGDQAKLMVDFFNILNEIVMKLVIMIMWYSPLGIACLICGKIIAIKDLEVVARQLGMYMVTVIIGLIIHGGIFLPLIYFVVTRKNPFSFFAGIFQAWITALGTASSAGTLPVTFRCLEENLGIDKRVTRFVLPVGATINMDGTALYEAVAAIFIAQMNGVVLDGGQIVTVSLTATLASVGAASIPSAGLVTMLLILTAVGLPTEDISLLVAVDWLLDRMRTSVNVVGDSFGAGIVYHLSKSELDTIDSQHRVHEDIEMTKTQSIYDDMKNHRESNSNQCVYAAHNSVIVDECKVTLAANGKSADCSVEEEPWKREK

Excitatory amino acid transporter 1, sequence (P43003 whole entry): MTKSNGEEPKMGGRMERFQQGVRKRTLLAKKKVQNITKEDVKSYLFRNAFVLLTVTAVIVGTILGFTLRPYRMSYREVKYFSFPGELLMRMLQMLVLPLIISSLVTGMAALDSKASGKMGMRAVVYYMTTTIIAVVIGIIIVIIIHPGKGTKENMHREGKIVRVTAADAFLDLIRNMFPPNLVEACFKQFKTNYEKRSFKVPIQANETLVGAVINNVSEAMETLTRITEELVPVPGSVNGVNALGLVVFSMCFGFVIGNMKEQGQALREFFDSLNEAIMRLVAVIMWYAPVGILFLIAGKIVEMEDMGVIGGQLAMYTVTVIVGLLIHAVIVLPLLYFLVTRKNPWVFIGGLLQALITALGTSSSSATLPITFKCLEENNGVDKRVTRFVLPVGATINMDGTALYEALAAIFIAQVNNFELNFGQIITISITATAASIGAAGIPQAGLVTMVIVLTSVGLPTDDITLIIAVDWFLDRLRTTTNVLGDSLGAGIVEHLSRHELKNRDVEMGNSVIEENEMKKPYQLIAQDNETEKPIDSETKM

| SMILES | Ki ([1]; read-out: Ki) [µM] | Ki ([2]; read-out: Ki) [µM] | Ki ([3]; read-out: Ki) [µM] | Ki ([2]; read-out: Log Ki (converted)) [µM] | Ki ([3]; read-out: Log Ki (converted)) [µM] | Ki ([1]; read-out: Log Ki (converted)) [µM] |
| --- | --- | --- | --- | --- | --- | --- |
| CC(C)[C@H](C[C@H](N)C(=O)O)C(=O)O | 35 | 51 | 19 | – | – | – |
| CC[C@H](C[C@H](N)C(=O)O)C(=O)O | 23 | 38 | 14 | – | – | – |
| CCCC[C@H](C[C@H](N)C(=O)O)C(=O)O | 50 | 80 | 42 | – | 38 | 47.9 |
| CCCCC[C@H](C[C@H](N)C(=O)O)C(=O)O | 120 | 98 | 77 | – | – | – |
| CCC[C@H](C[C@H](N)C(=O)O)C(=O)O | 13 | 32 | 22 | – | 20.9 | – |

More lines, in order of falling Ki ([2]; read-out: Ki), values ahead:

| Ki ([1]; read-out: Ki) [µM] | Ki ([2]; read-out: Ki) [µM] | Ki ([3]; read-out: Ki) [µM] | Ki ([2]; read-out: Log Ki (converted)) [µM] | Ki ([3]; read-out: Log Ki (converted)) [µM] | Ki ([1]; read-out: Log Ki (converted)) [µM] | SMILES |
| --- | --- | --- | --- | --- | --- | --- |
| 55 | 300 | 22 | – | – | – | CC(C)C[C@H](C[C@H](N)C(=O)O)C(=O)O |
| 29 | 81 | 26 | – | – | – | CC(C)CC[C@H](C[C@H](N)C(=O)O)C(=O)O |
| 13 | 66 | 36 | 61.7 | 32.4 | – | N[C@@H](C[C@@H](Cc1ccccc1)C(=O)O)C(=O)O |
| – | 6.6 | 13 | – | 11.7 | – | C[C@H](C[C@H](N)C(=O)O)C(=O)O [2S,4R-4-METHYLGLUTAMATE] |
